Common to all, as to format: functional
For one assay, the system named is Callosobruchus maculatus. As to the kind of experiment: Insecticidal activity against adult Callosobruchus maculatus assessed as mortality at 0.1% at 27 +/-1 degC after 24 hr by contact based film residue method. The method, boiled down:
(§1)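 Lab-reared adults, 2-5 days old, exposed to a dry film: 1 mL of 0.1% compound solution in dichloromethane is swirled in a 90 mm Petri plate and dried 3-5 min. Ten adults per plate are held at 27 ± 1 °C and 70% RH. Mortality is scored at 24 h, with no response to touch counted as dead. Triplicates, solvent control, malathion reference.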

The test system of another assay is Rhizoctonia solani. As to the kind of experiment: Fungicidal activity against Rhizoctonia solani by poisoned food technique. Conditions: read-out: ED50 (the source's name).
The subject of a further assay is Macrophomina phaseolina. As to the kind of experiment: Fungicidal activity against Rhizoctonia bataticola by poisoned food technique. Conditions: read-out: ED50 (the source's name).
Assay [1] has as its system Spodoptera litura. As to the kind of experiment: Insecticidal activity against third-instar larval stage of Spodoptera litura assessed as mortality at 0.1% applied topically on the ventral side of the larvae measured after 24 hr by contact method. In outline:
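Field-collected larvae are reared in the lab at 27 ± 1 °C and 70% RH. Two microliters of a 0.1% dichloromethane solution is applied to the ventral side. Ten treated larvae are kept per glass bottle and fed fresh castor leaves. Mortality is recorded at 24 h. Triplicate, solvent control.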

Assay [2] has as its system Tribolium castaneum. As to the kind of experiment: Insecticidal activity against adult Tribolium castaneum (red flour beetle) in compound pre-treated green gram grains assessed as mortality at 20 mg/kg after 48 hr by feeding based residue method. Conditions: in Vigna radiata. In outline: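 Green gram grains are treated with compound in dichloromethane (0.6 mg in 5 mL) at 20 mg active ingredient per kg grain (0.002%). Ten adults are released onto 10 g of treated grain in a plastic box. Mortality is recorded after 48 h. Triplicate, solvent-treated control.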

The next assay concerns Athelia rolfsii. As to the kind of experiment: Fungicidal activity against Athelia rolfsii by poisoned food technique. Conditions: Agroathelia rolfsii; read-out: ED50 (the source's name).
The test system of another assay is Fusarium oxysporum. Briefly: Fungicidal activity against Fusarium oxysporum by poisoned food technique. Conditions: read-out: ED50 (the source's name).
The test system of assay [3] is Spodoptera litura. Briefly: Insecticidal activity against third-instar larval stage of prestarved Spodoptera litura in castor leaf assessed as mortality at 0.1% treated for 2 secs before larval infestation measured after 24 hr by feeding method. The method, boiled down:
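Castor leaf is dipped 2 s in 0.1% compound solution, air-dried, and placed on moist filter paper in 9 cm Petri plates. Larvae starved 4 h beforehand are released singly, one per plate. Thirty replicates per treatment, solvent control. Mortality is scored after 24 h.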

Another assay relates to Alternaria porri. Briefly: Fungicidal activity against Alternaria porri by poisoned food technique. Conditions: read-out: ED50 (the source's name).
Assay [4] relates to Tribolium castaneum. As to the kind of experiment: Insecticidal activity against adult Tribolium castaneum (red flour beetle) assessed as mortality at 0.1% at 27 +/-1 degC after 24 hr by contact based film residue method. In outline: as §1

The results in this text go back to ChEMBL document CHEMBL3045963, “Synthesis of nalidixic acid based hydrazones as novel pesticides” (2010).

≈ marks a conversion by molar mass, not a printed value.

For the molecule `CCn1cc(C(=O)N/N=C/c2ccc3ccccc3c2)c(=O)c2ccc(C)nc21`, the mortality with Callosobruchus maculatus came to 0%; in the assay on Spodoptera litura [1], 10%; in the assay on Spodoptera litura [3], 70%. In addition, the EC50 in the assay with Rhizoctonia solani amounted to 192 µg/mL (≈ 498 µM); with Macrophomina phaseolina, 256 µg/mL (≈ 666 µM); in the assay on Athelia rolfsii, 202 µg/mL (≈ 526 µM); with Fusarium oxysporum, 89.5 µg/mL (≈ 233 µM); in the assay on Alternaria porri, 75.6 µg/mL (≈ 197 µM). For the same molecule, in the assay on Tribolium castaneum [2], the mortality at 20 mg/kg came out at 10%.
Take `CCn1cc(C(=O)N/N=C/c2c3ccccc3cc3ccccc23)c(=O)c2ccc(C)nc21`: the mortality with Callosobruchus maculatus is 10%; in the assay on Spodoptera litura [1], 10%; in the assay on Spodoptera litura [3], 20%. Besides, the EC50 in the assay with Rhizoctonia solani stood at 374 µg/mL (≈ 861 µM); with Macrophomina phaseolina, 390 µg/mL (≈ 897 µM); in the assay on Athelia rolfsii it was 429 µg/mL (≈ 986 µM); with Fusarium oxysporum, 222 µg/mL (≈ 511 µM); in the assay on Alternaria porri, 151 µg/mL (≈ 348 µM). In addition, in the assay on Tribolium castaneum [2], the mortality at 20 mg/kg stood at 15%.
Turning to `CCn1cc(C(=O)NN=C2CCCCC2)c(=O)c2ccc(C)nc21`, the values for the mortality in the assay on Callosobruchus maculatus and in the assay with Spodoptera litura [3] were 0% and 70%, respectively. In addition, the EC50 in the assay on Rhizoctonia solani came to 166 µg/mL (≈ 510 µM); in the assay on Macrophomina phaseolina, 188 µg/mL (≈ 577 µM); in the assay with Athelia rolfsii, 177 µg/mL (≈ 543 µM); with Fusarium oxysporum, 62.6 µg/mL (≈ 192 µM); in the assay on Alternaria porri, 34.2 µg/mL (≈ 105 µM). Also, the mortality at 20 mg/kg in the assay on Tribolium castaneum [2] turned out to be 15%.
Take `CCn1cc(C(=O)NN=C2C3CC4CC(C3)CC2C4)c(=O)c2ccc(C)nc21`: the mortality in the assay on Callosobruchus maculatus is 0%; in the assay on Spodoptera litura [1], 10%; with Spodoptera litura [3], 50%. The EC50 in the assay with Rhizoctonia solani worked out at 405 µg/mL (≈ 1070 µM); in the assay with Macrophomina phaseolina, 638 µg/mL (≈ 1690 µM); with Athelia rolfsii, 524 µg/mL (≈ 1380 µM); in the assay with Fusarium oxysporum, 258 µg/mL (≈ 683 µM); in the assay on Alternaria porri, 133 µg/mL (≈ 351 µM). In the assay on Tribolium castaneum [2], the mortality at 20 mg/kg amounted to 10%.
For the molecule `CCn1cc(C(=O)N/N=C/c2ccc(OC)cc2)c(=O)c2ccc(C)nc21`, the mortality with Callosobruchus maculatus and with Spodoptera litura [3] was 70% throughout. Moreover, the EC50 in the assay with Rhizoctonia solani was found to be 238 µg/mL (≈ 654 µM); with Macrophomina phaseolina, 301 µg/mL (≈ 825 µM); with Athelia rolfsii, 320 µg/mL (≈ 879 µM); in the assay on Fusarium oxysporum, 152 µg/mL (≈ 416 µM); in the assay with Alternaria porri, 121 µg/mL (≈ 332 µM). Moreover, the mortality at 20 mg/kg with Tribolium castaneum [2] is 30%.
On to `CCn1cc(C(=O)N/N=C/c2ccccc2F)c(=O)c2ccc(C)nc21`, for which the results for the mortality in the assay on Callosobruchus maculatus, in the assay on Spodoptera litura [1] and in the assay on Spodoptera litura [3] were 30%, 10% and 90%, respectively. For the same molecule, the EC50 with Rhizoctonia solani came out at 359 µg/mL (≈ 1020 µM); in the assay on Macrophomina phaseolina, 668 µg/mL (≈ 1900 µM); in the assay with Athelia rolfsii, 540 µg/mL (≈ 1530 µM); in the assay on Fusarium oxysporum, 107 µg/mL (≈ 305 µM); in the assay with Alternaria porri, 78.3 µg/mL (≈ 222 µM). In addition, the mortality at 20 mg/kg in the assay on Tribolium castaneum [2] was 10%.
Take `CCn1cc(C(=O)N/N=C/c2ccccc2Cl)c(=O)c2ccc(C)nc21`: the mortality in the assay on Callosobruchus maculatus turned out to be 30%; in the assay on Spodoptera litura [1], 10%; in the assay with Spodoptera litura [3], 10%. Also, the EC50 is 246 µg/mL (≈ 666 µM) with Rhizoctonia solani; 593 µg/mL (≈ 1610 µM) in the assay with Macrophomina phaseolina; 570 µg/mL (≈ 1550 µM) in the assay on Athelia rolfsii; 143 µg/mL (≈ 389 µM) in the assay on Fusarium oxysporum; 90.1 µg/mL (≈ 244 µM) with Alternaria porri. Besides, the mortality at 20 mg/kg in the assay on Tribolium castaneum [2] came out at 10%.
As for `CCn1cc(C(=O)N/N=C/c2ccccc2[N+](=O)[O-])c(=O)c2ccc(C)nc21`, the mortality in the assay with Callosobruchus maculatus is on record as 60%; in the assay with Spodoptera litura [1], 30%; with Spodoptera litura [3] it was 100%. Further, the EC50 came to 329 µg/mL (≈ 866 µM) with Rhizoctonia solani; 610 µg/mL (≈ 1610 µM) with Macrophomina phaseolina; 655 µg/mL (≈ 1730 µM) in the assay with Athelia rolfsii; 169 µg/mL (≈ 445 µM) in the assay with Fusarium oxysporum; 71.3 µg/mL (≈ 188 µM) in the assay with Alternaria porri. The mortality at 20 mg/kg in the assay on Tribolium castaneum [2] amounted to 20%.
For `CCOC(=O)CC(SP(=S)(OC)OC)C(=O)OCC` (stereo not drawn) [MALATHION], the mortality with Callosobruchus maculatus and with Tribolium castaneum [4] was 100% each time. Besides, the mortality at 20 mg/kg in the assay on Tribolium castaneum [2] was 100%.

As usually defined, the mortality is the percentage killed.
